Screening results as filed in PubChem.
Shown are actives, neighbours in structure and some others; about 1.5% of the full set was active somewhere.
CHT allo act: allosterically activates the human high affinity choline transporter; 0.49% of 310,000 active; B-score at 10 µM; CHT-expressing cells, membrane potential dye, choline EC20; hits give high values; LV-AA mutant CHT in HEK293 cells; Q9GZV3;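 active = initial fluorescence not abnormally high and integrated response B-score, plate-corrected, over 3 SD above library mean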
Target sequence (Q9GZV3 whole entry, looked up): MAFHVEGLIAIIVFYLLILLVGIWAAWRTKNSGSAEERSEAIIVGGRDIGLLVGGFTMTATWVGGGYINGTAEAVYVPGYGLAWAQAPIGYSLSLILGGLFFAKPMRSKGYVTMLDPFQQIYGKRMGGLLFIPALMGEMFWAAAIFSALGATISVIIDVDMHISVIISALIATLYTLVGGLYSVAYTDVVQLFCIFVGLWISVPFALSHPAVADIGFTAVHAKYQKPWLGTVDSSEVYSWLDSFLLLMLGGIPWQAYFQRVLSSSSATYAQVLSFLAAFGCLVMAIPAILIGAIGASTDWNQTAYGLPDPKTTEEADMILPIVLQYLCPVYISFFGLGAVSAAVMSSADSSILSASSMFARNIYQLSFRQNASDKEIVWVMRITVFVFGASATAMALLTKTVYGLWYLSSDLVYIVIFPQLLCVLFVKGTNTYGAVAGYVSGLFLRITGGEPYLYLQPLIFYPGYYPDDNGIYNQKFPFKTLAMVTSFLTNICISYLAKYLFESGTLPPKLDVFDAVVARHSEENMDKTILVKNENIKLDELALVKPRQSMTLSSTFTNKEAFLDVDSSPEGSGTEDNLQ
T cell modulator: modulates CD8 T cell binding to vesicles | 2C CD8+ T cell-vesicle binding, flow cytometry; hits give low values | 0.068% of 330,000 active | response (vesicle binding), % at 7 µM;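 active = response, share of CD8 T cells binding vesicles, and their 90th percentile fluorescence all below set limits, cut at about 80% in these data, passing the limit was not always enough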;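 note: values below 100% mean blocked vesicle binding to the CD8+ T cells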
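Test system: purified 2C TCR transgenic mouse naive CD8+ T cells. Probe or stimulus: QL9-peptide-loaded Drosophila micro-vesicles bearing Ld, ICAM-1 and B7-1. Incubation: binding step 1.5 h, 37 °C, antibody labelling 20 min, ice. Measured by: flow cytometry of vesicle-bound cells.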
CHT block: human CHT choline transport inhibition; Q9GZV3; CHT-expressing cells, membrane potential dye, choline response; hits give low values; B-score at 10 µM; 0.86% of 310,000 active; AID 488975;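 active = B-score over 3 SD under the library average, and starting fluorescence ratio not unusually high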;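 note: choline stimulus applied at its EC90 after an EC20 pre-addition; B-score computed on integrated fluorescence ratio after choline addition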
VLA-4 inh: inhibition in a human VLA-4 binding assay | P13612 | VLA-4 expressing cells, ligand binding flow cytometry | inhibition, % (about 7 µM as worked out from the volumes in the protocol) | 0.2% of 330,000 active | AID 2557; in the data active = inhibition above about 50%
VLA-4 mod pick: confirmation of allosteric modulators of human VLA-4 integrin | shares compounds with VLA-4 inh | U937 cells, HUTS-21 LIBS mAb binding, flow cytometry; LDV ligand present at threefold Kd | inhibition, % at 6.7 µM | 2% of 1,300 active; in the data active = inhibition above about 40%;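 note: 0% = ligand without compound and 100% = no ligand background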
* hit, by the source's call; i = inactive; · = not tested or not shown; ! = not confirmed by another sample.

SMILES | CHT allo act | T cell modulator | CHT block | VLA-4 inh | VLA-4 mod pick
C[C@H](CO)N1C[C@H](C)[C@@H](CN(C)C(=O)Nc2ccc3c(c2)OCO3)Oc2ccc(NC(=O)Nc3ccc4c(c3)OCO4)cc2C1=O | · | 231.3 | · | -1.6 | ·
O=C(O)CCN1CCc2ccccc2C1c1ccncc1 (centres undefined) | i | 357.5 | i | 6.8 | ·
O=C(Nc1ccccn1)C(=O)Nc1ccccn1 | i | 150.3 | i | -1.0 | ·
CCCCC[C@@H]1C=C(C(=O)O)[C@H](c2ccc3c(c2)OCO3)N1S(=O)(=O)c1ccc(C)cc1 | · | 284.9 | · | -2.5 | 7.3
COc1ccccc1C(=O)NCCC(=O)N(C)CC(=O)Nc1ccc(N2CCOCC2)cc1 | i | 273.4 | i | 31.9 | ·
O=C(O)CCn1c2c(c3ccccc31)CCCC2 | i | 556.9 | i | 7.4 | ·
CCN(CC)S(=O)(=O)c1ccc(N2CC(C(=O)NC3(C)CCS(=O)(=O)C3)CC2=O)cc1 (centres undefined) | · | 220.4 | · | -1.2 | ·
COC(=O)c1c(NC(=O)C2c3ccccc3Oc3ccccc32)sc(C)c1C | i | 105.9 | i | 10.0 | 7.7
COc1ccc(C(=O)NCC(=O)N/N=C/c2cccc(OC(=O)c3ccco3)c2)cc1OC | i | 83.6 | i | 5.8 | ·
CCCCC[C@@H]1C=C(C(=O)O)[C@H](c2ccc(CC)cc2)N1S(=O)(=O)c1ccc(C)cc1 | · | 0.0 | · | 35.1 | -0.8
Cc1cc(/C=C2/NC(=O)N(c3ccccc3)C2=O)c(C)n1-c1cccnc1 | i | 218.5 | i | 43.1 | -11.0
C=C1CC(C(=O)N/N=C/c2ccccc2)C1 | i | 362.3 | i | 41.9 | -21.6
Cc1cc(NC(=O)Nc2ccccc2F)ccc1Br | i | 313.2 | i | 65.7* | 4.0
Cc1ccccc1NS(=O)(=O)c1ccc(Cl)cc1 | i | 153.2 | i | -7.3 | 0.4
Cn1ccs/c1=N\C(=O)Nc1cccc(C(F)(F)F)c1 | i | 275.3 | i | 11.2 | ·
NC(=O)Cn1cc(C(=O)C(=O)N2CCOCC2)c2ccccc21 | i | 0.0 | i | -0.5 | 0.3
CC(C)(C)NC(=O)N1c2ccccc2Sc2ccccc21 | i | 196.2 | i | 54.4* | 2.6
CCN(CC)CCNC(=S)Nc1ccc2nc(N3CCOCC3)cc(C)c2c1 | i | 214.4 | i | 7.0 | ·
Cc1ccc(S(=O)(=O)C(NC(=O)c2ccccc2)=C(Cl)Cl)cc1 | i | i | i | 53.6* | -1.1
Cc1c(NCc2cc(Cl)ccc2O)c(=O)n(-c2ccccc2)n1C | i | 324.0 | i | 3.5 | ·
CN1CCC(N(C)S(=O)(=O)c2ccc(NC(=O)COc3ccc(F)cc3)cc2)CC1 | i | 177.2 | i | 50.2* | 12.6
COc1ccc(-c2c(C(F)(F)F)oc3c(CN4CCN(C)CC4)c(O)ccc3c2=O)cc1 | i | 197.4 | i | 92.5* | 2.1
Cc1ccc(S(=O)(=O)N2CCOCC2)cc1C(=O)Nc1ccccc1N1CCOCC1 | · | 284.9 | · | 32.4 | ·
O=[N+]([O-])c1cc(Cl)ccc1N1CCN(c2cccc(C(F)(F)F)c2)CC1 | i | 515.5 | i | 6.8 | ·
CCN(C(=O)c1ccc(Cl)c(S(=O)(=O)Nc2c(C)n(C)n(-c3ccccc3)c2=O)c1)c1ccccc1 | · | 192.6 | · | 0.5 | ·
SMILES | CHT allo act | T cell modulator | CHT block | VLA-4 inh | VLA-4 mod pick
COc1cc(N)c(Cl)cc1C(=O)OCC(=O)NCC1CCCCC1 | · | 220.3 | · | 10.9 | 4.7
Cc1cc(=O)oc2c3c(cc(OCC(=O)NC(Cc4ccc(Cl)cc4)C(=O)O)c12)OC(C)(C)CC3 (centres undefined) | i | 186.2 | i | 21.9 | 13.0
Cc1ccccc1NC(=S)N1CCN(c2ccccc2Cl)CC1 | i | 240.0 | i | -8.9 | ·
O=C(Nc1ccc(C2=NCCN2)cc1)c1ccc(Cl)c(C(=O)Nc2ccc(C3=NCCN3)cc2)c1 | i | 70.9 | i | 42.4 | 4.5
O=C(c1ccc(CN2CCc3ccccc3C2)cc1)N1CCN(c2ccccc2)CC1 | i | 306.3 | i | 46.5 | -6.9
COCCN(Cc1ccccc1)C(=O)c1cccc(S(=O)(=O)N(C)c2c(C)n(C)n(-c3ccccc3)c2=O)c1 | i | 352.1 | i | -1.4 | ·
CC[C@@H]1C=C(C(=O)O)[C@H](c2ccc(Br)cc2)N1S(=O)(=O)c1ccc(C)cc1 | · | i | · | 29.3 | ·
CCCC[C@@H]1C=C(C(=O)O)[C@H](c2ccc(Br)cc2)N1S(=O)(=O)c1ccc(C)cc1 | · | 285.3 | · | -13.7 | -1.4
O=S(=O)(Nc1ncccn1)c1ccccc1 | i | 254.9 | i | 15.3 | 3.1
COc1cccc(CNC(=O)CN(C)S(=O)(=O)c2ccc3c(c2)n(C)c(=O)c(=O)n3C)c1 | i | 466.9 | i | 19.9 | ·
CSc1nc(N)nc2c1ncn2CC(=O)N[C@H](C)c1cccc2ccccc12 | · | 393.3 | · | 53.7* | 3.3
COc1cccc(-c2cc(C(=O)N3CCc4ccccc4C3)[nH]n2)c1 | i | 328.4 | i | -13.2 | ·
O=C(Nc1cccc(N=Cc2cc(Br)cc(Br)c2O)c1)c1ccco1 | i | 608.2 | i | 26.3 | ·
COc1cccc(C(=O)OCC(=O)NCCC2=CCCCC2)c1 | · | 502.8 | · | 3.6 | -1.1
CCCCC[C@@H]1C=C(C(=O)O)[C@H](c2cccc(C)c2)N1S(=O)(=O)c1ccc(C)cc1 | · | 0.0 | · | 21.9 | 0.6
O=S(=O)(Nc1ncccn1)c1ccc(Cl)cc1 | i | 228.7 | i | 7.9 | 0.0
CN1CCN(C(CNC(=O)C(=O)Nc2ccc3c(c2)OCCO3)c2ccc(F)cc2)CC1 (centres undefined) | i | 442.4 | i | 4.6 | ·
Cc1ccc2nc(-c3ccccc3)cc(C(=O)N3CCN(S(=O)(=O)c4c(C)noc4C)CC3)c2c1 | · | 342.9 | · | 6.8 | -4.2
CCc1ccccc1NC(=O)C1NC(=O)CC1c1ccccc1 (centres undefined) | i | 221.8 | i | 56.0* | 3.7
CCOC(=O)C1(Cc2ccccc2Cl)CCN(C(=O)CCn2ccnc2C)CC1 | i | 173.3 | i | 52.9* | -6.2
N#C/C(=C\c1cc(O)c(O)c(O)c1)C(N)=O | i | 91.2 | i | 4.1 | 2.4
COc1cccc(N(C(=O)CS(=O)CC(=O)Nc2ccc(F)cc2)C(C(=O)NC2CCCCC2)c2cccs2)c1 (centres undefined) | i | 124.6 | i | 43.1 | 4.5
COc1ccc2nc(C)c3c(c2c1)OC(C)C3 (centres undefined) | i | 331.2 | i | 8.6 | ·
CCOc1ccccc1NC(=O)NC1CCN(CC(=O)Nc2ccc3c(c2)OCCO3)CC1 | i | 226.6 | i | -1.4 | ·
CC(NCC(=O)NC(=O)NC1CCCC1)c1ccc(Cl)cc1Cl (centres undefined) | i | 410.1 | i | -17.9 | ·
COc1ccc(S(=O)(=O)NCC2CCCO2)cc1NC(=O)c1ccc(Cl)cc1 (centres undefined) | i | 476.9 | i | 3.6 | ·
C=CCn1c(SC2CCOC2=O)nc2sc(C)c(C)c2c1=O (centres undefined) | i | 272.3 | i | 17.1 | ·
